The source made the active and inactive calls. No cut-off for these calls is given here.
Assays:
[1] = target: Fibroblast growth factor 2 (Homo sapiens, UniProt P09038); experiment: Binding affinity to FGF2 by surface plasmon-based solution affinity assay
Procedure, shortened: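 Surface plasmon resonance solution affinity assay on heparin-coated CM4 chips. FGF-2 binding run in HBS-EP containing 300 mM NaCl. Kd is the mean of at least duplicate measurements ± SD.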

[2] = tested on: Plasma; experiment: Anticoagulant activity in human plasma assessed as activated partial thromboplastin time; format: functional
Procedure, shortened: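 Pooled normal human plasma spiked with compound in PBS at 0.1 mg/mL (methods give a 0–100 μg/mL range); APTT elevation measured. Normal range 26–36 s. Values are means of two determinations.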

[3] = tested on: HUVEC; experiment: Cytotoxicity against HUVEC; format: cell-based; settings: human
[4] = target: T1, Vascular endothelial growth factor A, long form (Homo sapiens, UniProt P15692); experiment: Binding affinity to VEGF by surface plasmon-based solution affinity assay
T1 sequence (P15692 whole entry): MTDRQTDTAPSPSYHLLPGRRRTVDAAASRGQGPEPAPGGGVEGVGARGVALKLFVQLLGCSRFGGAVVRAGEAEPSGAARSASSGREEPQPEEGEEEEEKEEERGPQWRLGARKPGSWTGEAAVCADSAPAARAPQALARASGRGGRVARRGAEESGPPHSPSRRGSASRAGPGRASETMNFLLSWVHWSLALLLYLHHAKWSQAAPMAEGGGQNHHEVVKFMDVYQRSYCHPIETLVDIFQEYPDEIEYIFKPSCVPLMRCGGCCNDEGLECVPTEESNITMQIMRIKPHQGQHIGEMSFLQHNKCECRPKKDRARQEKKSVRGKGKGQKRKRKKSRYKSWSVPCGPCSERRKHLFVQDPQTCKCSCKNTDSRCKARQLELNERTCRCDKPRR
Procedure, shortened: (§1)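 Surface plasmon resonance solution affinity assay on heparin-coated CM4 chips. Buffer: HBS-EP (10 mM HEPES pH 7.4, 150 mM NaCl, 3.0 mM EDTA, 0.005% polysorbate 20). Kd is the mean of at least duplicate measurements ± SD.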

[5] = target: Fibroblast growth factor 1 (Homo sapiens, UniProt P05230); experiment: Binding affinity to FGF1 by surface plasmon-based solution affinity assay; procedure, shortened: as §1
Chain of Fibroblast growth factor 1 (P05230 whole entry): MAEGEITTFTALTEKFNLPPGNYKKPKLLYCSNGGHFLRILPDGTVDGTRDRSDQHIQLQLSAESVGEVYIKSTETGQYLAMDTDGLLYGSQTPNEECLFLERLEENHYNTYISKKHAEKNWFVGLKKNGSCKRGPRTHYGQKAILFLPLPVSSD

[6] = tested on: Plasma; experiment: Anticoagulant activity in human plasma by heptest; format: functional
Procedure, shortened: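 Heptest clot assay. Plasma (centrifuged 1800g, 10 min, used within 30 min) incubated with compound 2 min at 37 °C. Factor Xa added, 2 min at 37 °C, then clotting started with Recalmix; read on a ball coagulometer. Normal range 13–20 s; means of two determinations.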

[7] = target: T2, Heparanase (Homo sapiens, UniProt Q9Y251); experiment: Inhibition of human recombinant heparanase
T2 sequence (Q9Y251 whole entry): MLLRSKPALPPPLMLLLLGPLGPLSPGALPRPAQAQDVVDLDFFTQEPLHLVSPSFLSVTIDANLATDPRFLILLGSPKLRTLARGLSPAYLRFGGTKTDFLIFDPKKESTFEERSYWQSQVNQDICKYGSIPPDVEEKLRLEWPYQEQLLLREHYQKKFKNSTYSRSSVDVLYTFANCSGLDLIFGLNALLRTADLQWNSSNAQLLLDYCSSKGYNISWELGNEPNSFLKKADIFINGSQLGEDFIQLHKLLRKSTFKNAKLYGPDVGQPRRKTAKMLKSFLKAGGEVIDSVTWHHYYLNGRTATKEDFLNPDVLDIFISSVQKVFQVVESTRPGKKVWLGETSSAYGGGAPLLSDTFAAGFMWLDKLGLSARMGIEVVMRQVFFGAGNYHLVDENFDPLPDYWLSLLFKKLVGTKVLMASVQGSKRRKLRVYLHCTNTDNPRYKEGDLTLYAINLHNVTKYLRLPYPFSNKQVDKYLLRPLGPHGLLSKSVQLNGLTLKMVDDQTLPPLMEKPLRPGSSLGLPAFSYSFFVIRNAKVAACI
Procedure, shortened: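 Recombinant human heparanase assayed by ultrafiltration with 3H-labelled heparan sulfate as substrate (Km = 1.64 μM). Ki values with standard error were derived from inhibition response curves.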

[8] = tested on: HUVEC; experiment: Inhibition of VEGF-induced HUVEC cell proliferation; format: functional, cell-based; settings: Homo sapiens
Procedure, shortened: (§2)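 HUVECs seeded at 1–3 × 10^3 per well in EGM with 2% FBS and gentamicin. Proliferation driven by VEGF, FGF-1 or FGF-2; compound added typically at seven concentrations (1–50 μM) in triplicate. After 70 h, MTS reagent added for 2 h and A490 read. IC50 obtained from blank-subtracted curves.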

[9] = Toxicity in rat aortic endothelium assessed as microvessel sprouts at 10 and 50 uM after 6 or 7 days; format: tissue-based, Sprague-Dawley, Aorta; settings: ex_vivo, 168 h
Procedure, shortened: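 Aortic ring viability check: on day 6 or 7, compound or medium was withdrawn and complete medium with VEGF (typically 10 ng/mL) was added for up to 7 more days. New microvessel sprouting was taken as a sign of viable tissue.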

[10] = tested on: HUVEC; experiment: Inhibition of FGF1-induced HUVEC cell proliferation; format: functional, cell-based; settings: Homo sapiens; procedure, shortened: as §2
[11] = tested on: Aorta; experiment: Inhibition of angiogenesis in Sprague-Dawley rat aortic endothelium at 10 uM; format: functional, tissue-based
Procedure, shortened: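 Sprague-Dawley rats (2–4 months old): bisected 1 mm thoracic aortic rings embedded in Matrigel in EBM-2 with 2% FCS, no heparin. Compound added in triplicate, medium replenished every 48 h. Microvessel sprouting scored semiquantitatively by two assessors up to day 8. One-way ANOVA with Dunnett's test.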

[12] = tested on: HUVEC; experiment: Inhibition of FGF2-induced HUVEC cell proliferation; format: functional, cell-based; settings: Homo sapiens; procedure, shortened: as §2
[13] = tested on: HUVEC; experiment: Antiangiogenic activity against HUVEC assessed as inhibition of endothelial cell tube formation on ECM-derived protein matrix at 100 uM by phase contrast microscopy; format: functional, cell-based; settings: Homo sapiens
Procedure, shortened: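 HUVECs at passage 4–5 (70–80% confluent) suspended in EGM2 with all supplements except heparin at 4×10^5 cells/mL, mixed 1:1 with compound (final 10, 50, 100 μM), plated in triplicate on growth factor-reduced Matrigel. Incubated 18 h; tubes scored by phase-contrast microscopy. Untreated cells as control; one-way ANOVA with Dunnett's test.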

Chain of Fibroblast growth factor 2 (P09038 143-288 limits assumed): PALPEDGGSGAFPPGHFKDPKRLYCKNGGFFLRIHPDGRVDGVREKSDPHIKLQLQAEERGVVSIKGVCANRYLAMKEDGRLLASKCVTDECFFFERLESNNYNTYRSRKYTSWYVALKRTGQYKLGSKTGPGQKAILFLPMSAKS

Row | Compound | Kd [1] | Time [2] | LC50 [3] | Kd [4] | Kd [5] | Activity [6] | Ki [7] | Activity [8] | Activity [9] | Activity [10] | Activity [11] | Activity [12] | TIME [2] | inhibition [13]
1 | CCCCCCCCCCCCO[C@H]1O[C@H](COS(=O)(=O)[O-])[C@@H](OS(=O)(=O)[O-])[C@H](OS(=O)(=O)[O-])[C@@H]1O[C@H]1O[C@H](COS(=O)(=O)[O-])[C@@H](OS(=O)(=O)[O-])[C@H](O[C@H]2O[C@H](COS(=O)(=O)[O-])[C@@H](OS(=O)(=O)[O-])[C@H](O[C@H]3O[C@H](COS(=O)(=O)[O-])[C@@H](OS(=O)(=O)[O-])[C@H](O[C@H]4O[C@H](COS(=O)(=O)[O-])[C@@H](OS(=O)(=O)[O-])[C@H](OS(=O)(=O)[O-])[C@@H]4OS(=O)(=O)[O-])[C@@H]3OS(=O)(=O)[O-])[C@@H]2OS(=O)(=O)[O-])[C@@H]1OS(=O)(=O)[O-].[Na+].[Na+].[Na+].[Na+].[Na+].[Na+].[Na+].[Na+].[Na+].[Na+].[Na+].[Na+].[Na+].[Na+].[Na+].[Na+] | 480 nM | 125.9 s | > 100000 nM | 12 nM | 6 nM | 64.2 s | 280 nM | – | – | – | – | – | – | –
2 | O=S(=O)([O-])OC[C@H]1O[C@H](OCc2ccccc2)[C@@H](O[C@H]2O[C@H](COS(=O)(=O)[O-])[C@@H](OS(=O)(=O)[O-])[C@H](O[C@H]3O[C@H](COS(=O)(=O)[O-])[C@@H](OS(=O)(=O)[O-])[C@H](O[C@H]4O[C@H](COS(=O)(=O)[O-])[C@@H](OS(=O)(=O)[O-])[C@H](OS(=O)(=O)[O-])[C@@H]4OS(=O)(=O)[O-])[C@@H]3OS(=O)(=O)[O-])[C@@H]2OS(=O)(=O)[O-])[C@@H](OS(=O)(=O)[O-])[C@@H]1OS(=O)(=O)[O-].[Na+].[Na+].[Na+].[Na+].[Na+].[Na+].[Na+].[Na+].[Na+].[Na+].[Na+].[Na+].[Na+] | 129 nM | 417.9 s | > 100000 nM | 21 nM | 0.24 nM | 281.1 s | 280 nM | Active | Toxic | Active | Active | Active | – | –
3 | MUPARFOSTAT SODIUM [listing 1 of 2 here] | – | – | – | – | – | > 500 s | – | – | – | – | – | – | > 0.139 h | 58%
4 | MUPARFOSTAT SODIUM [listing 2 of 2 here] | – | – | > 100000 nM | – | – | – | – | – | Toxic | – | – | – | – | –
5 | O=S(=O)([O-])OC[C@H]1O[C@H](OCCCCCCCCn2cc(-c3ccccc3)nn2)[C@@H](O[C@H]2O[C@H](COS(=O)(=O)[O-])[C@@H](OS(=O)(=O)[O-])[C@H](O[C@H]3O[C@H](COS(=O)(=O)[O-])[C@@H](OS(=O)(=O)[O-])[C@H](O[C@H]4O[C@H](COS(=O)(=O)[O-])[C@@H](OS(=O)(=O)[O-])[C@H](O[C@H]5O[C@H](COS(=O)(=O)[O-])[C@@H](OS(=O)(=O)[O-])[C@H](OS(=O)(=O)[O-])[C@@H]5OS(=O)(=O)[O-])[C@@H]4OS(=O)(=O)[O-])[C@@H]3OS(=O)(=O)[O-])[C@@H]2OS(=O)(=O)[O-])[C@@H](OS(=O)(=O)[O-])[C@@H]1OS(=O)(=O)[O-].[Na+].[Na+].[Na+].[Na+].[Na+].[Na+].[Na+].[Na+].[Na+].[Na+].[Na+].[Na+].[Na+].[Na+].[Na+].[Na+] | 43 nM | 96.9 s | > 100000 nM | 0.62 nM | 0.16 nM | 38.4 s | 420 nM | – | – | – | – | – | – | –
6 | O=S(=O)([O-])OC[C@H]1O[C@H](OCCCCCCCCn2cc(-c3cccc4ccccc34)nn2)[C@@H](O[C@H]2O[C@H](COS(=O)(=O)[O-])[C@@H](OS(=O)(=O)[O-])[C@H](O[C@H]3O[C@H](COS(=O)(=O)[O-])[C@@H](OS(=O)(=O)[O-])[C@H](O[C@H]4O[C@H](COS(=O)(=O)[O-])[C@@H](OS(=O)(=O)[O-])[C@H](OS(=O)(=O)[O-])[C@@H]4OS(=O)(=O)[O-])[C@@H]3OS(=O)(=O)[O-])[C@@H]2OS(=O)(=O)[O-])[C@@H](OS(=O)(=O)[O-])[C@@H]1OS(=O)(=O)[O-].[Na+].[Na+].[Na+].[Na+].[Na+].[Na+].[Na+].[Na+].[Na+].[Na+].[Na+].[Na+].[Na+] | 110 nM | 59.5 s | > 100000 nM | 7.1 nM | 0.19 nM | 28.8 s | 270 nM | – | – | – | – | – | – | –
7 | O=S(=O)([O-])OC[C@H]1O[C@H](OCCCCCCCCn2cc(-c3ccccc3)nn2)[C@@H](O[C@H]2O[C@H](COS(=O)(=O)[O-])[C@@H](OS(=O)(=O)[O-])[C@H](O[C@H]3O[C@H](COS(=O)(=O)[O-])[C@@H](OS(=O)(=O)[O-])[C@H](O[C@H]4O[C@H](COS(=O)(=O)[O-])[C@@H](OS(=O)(=O)[O-])[C@H](OS(=O)(=O)[O-])[C@@H]4OS(=O)(=O)[O-])[C@@H]3OS(=O)(=O)[O-])[C@@H]2OS(=O)(=O)[O-])[C@@H](OS(=O)(=O)[O-])[C@@H]1OS(=O)(=O)[O-].[Na+].[Na+].[Na+].[Na+].[Na+].[Na+].[Na+].[Na+].[Na+].[Na+].[Na+].[Na+].[Na+] | 140 nM | 53 s | > 100000 nM | 10.4 nM | 0.28 nM | 24.4 s | 310 nM | – | Toxic | – | – | – | – | –
8 | O=S(=O)([O-])OC[C@H]1O[C@H](OCc2ccccc2)[C@@H](O[C@H]2O[C@H](COS(=O)(=O)[O-])[C@@H](OS(=O)(=O)[O-])[C@H](O[C@H]3O[C@H](COS(=O)(=O)[O-])[C@@H](OS(=O)(=O)[O-])[C@H](O[C@H]4O[C@H](COS(=O)(=O)[O-])[C@@H](OS(=O)(=O)[O-])[C@H](O[C@H]5O[C@H](COS(=O)(=O)[O-])[C@@H](OS(=O)(=O)[O-])[C@H](OS(=O)(=O)[O-])[C@@H]5OS(=O)(=O)[O-])[C@@H]4OS(=O)(=O)[O-])[C@@H]3OS(=O)(=O)[O-])[C@@H]2OS(=O)(=O)[O-])[C@@H](OS(=O)(=O)[O-])[C@@H]1OS(=O)(=O)[O-].[Na+].[Na+].[Na+].[Na+].[Na+].[Na+].[Na+].[Na+].[Na+].[Na+].[Na+].[Na+].[Na+].[Na+].[Na+].[Na+] | 95 nM | >500 s | > 100000 nM | 1.8 nM | 0.16 nM | >500 s | 370 nM | – | Toxic | – | Active | – | – | –
